Laboratory results from ChEMBL document CHEMBL4330069, “Boosting the efficacy of anti-MRSA β-lactam antibiotics via an easily accessible, non-cytotoxic and orally bioavailable FtsZ inhibitor” (Eur J Med Chem, 2019).
Values after ≈ are worked out from the molar mass of the structure shown.

Columns and labels:
Escherichia coli = experiment: Antibacterial activity against Escherichia coli ATCC 25922 by broth microdilution assay; format: functional
Outline: (§1)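 Broth microdilution per CLSI guidelines; compounds dissolved in DMSO; single agents tested; growth inhibition read by eye; run in duplicate (table footnote states at least triplicates).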

Staphylococcus aureus [1] = experiment: Antibacterial activity against Staphylococcus aureus ATCC 29213 by broth microdilution assay; format: functional; outline: as §1
L929 = experiment: Cytotoxicity against mouse L929 cells by MTS assay; format: cell-based
Outline: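 MTS assay on L929 mouse fibroblasts; IC50 reported as the average of three independent measurements.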

[2] = Selective index, ratio of IC50 for mouse L929 cells to MIC for Staphylococcus aureus ATCC 29213
Outline: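 Selectivity index calculated as L929 IC50 (μM) divided by S. aureus MIC (μM).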

Staphylococcus aureus [3] = experiment: Antibacterial activity against multidrug-resistant Staphylococcus aureus isolate 2490 by broth microdilution assay; format: functional
Outline: (§2)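 Broth microdilution MIC per CLSI guidelines against clinical MRSA isolates, for β-lactams and test compound alone and in combination. Compounds were dissolved in DMSO. Growth was read by eye, in duplicate. FIC index = FIC(compound) + FIC(drug); synergy defined as FIC index ≤0.5.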

Staphylococcus aureus [4] = experiment: Antibacterial activity against multidrug-resistant Staphylococcus aureus isolate 254 by broth microdilution assay; format: functional; outline: as §2
Staphylococcus aureus [5] = experiment: Antibacterial activity against multidrug-resistant Staphylococcus aureus isolate 231 by broth microdilution assay; format: functional; outline: as §2
Staphylococcus aureus [6] = experiment: Antibacterial activity against multidrug-resistant Staphylococcus aureus isolate 417 by broth microdilution assay; format: functional; outline: as §2
Staphylococcus aureus [7] = experiment: Antibacterial activity against multidrug-resistant Staphylococcus aureus isolate 1344 by broth microdilution assay; format: functional; outline: as §2
Staphylococcus aureus [8] = experiment: Antibacterial activity against multidrug-resistant Staphylococcus aureus isolate 2901 by broth microdilution assay; format: functional; outline: as §2
Staphylococcus aureus [9] = experiment: Antibacterial activity against multidrug-resistant Staphylococcus aureus isolate 3589 by broth microdilution assay; format: functional; outline: as §2
Staphylococcus aureus [10] = experiment: Antibacterial activity against multidrug-resistant Staphylococcus aureus isolate 256 by broth microdilution assay; format: functional; outline: as §2
Staphylococcus aureus [11] = experiment: Antibacterial activity against multidrug-resistant Staphylococcus aureus isolate 3332 by broth microdilution assay; format: functional; outline: as §2
Staphylococcus aureus [12] = experiment: Antibacterial activity against multidrug-resistant Staphylococcus aureus isolate 3411 by broth microdilution assay; format: functional; outline: as §2
Staphylococcus aureus [13] = experiment: Antibacterial activity against multidrug-resistant Staphylococcus aureus isolate 1136 by broth microdilution assay; format: functional; outline: as §2
Staphylococcus aureus [14] = experiment: Antibacterial activity against multidrug-resistant Staphylococcus aureus isolate 2895 by broth microdilution assay; format: functional; outline: as §2
Staphylococcus aureus [15] = experiment: Antibacterial activity against multidrug-resistant Staphylococcus aureus isolate 2516 by broth microdilution assay; format: functional; outline: as §2
Staphylococcus aureus [16] = experiment: Antibacterial activity against multidrug-resistant Staphylococcus aureus isolate 3267 by broth microdilution assay; format: functional; outline: as §2
Staphylococcus aureus [17] = experiment: Antibacterial activity against multidrug-resistant Staphylococcus aureus isolate 757 by broth microdilution assay; format: functional; outline: as §2
Staphylococcus aureus [18] = experiment: Antibacterial activity against multidrug-resistant Staphylococcus aureus isolate 1749 by broth microdilution assay; format: functional; outline: as §2
Staphylococcus aureus [19] = experiment: Antibacterial activity against multidrug-resistant Staphylococcus aureus isolate 1402 by broth microdilution assay; format: functional; outline: as §2
Staphylococcus aureus [20] = experiment: Antibacterial activity against multidrug-resistant Staphylococcus aureus isolate 2919 by broth microdilution assay; format: functional; outline: as §2
Staphylococcus aureus [21] = experiment: Antibacterial activity against multidrug-resistant Staphylococcus aureus isolate 2728 by broth microdilution assay; format: functional; outline: as §2
Staphylococcus aureus [22] = experiment: Antibacterial activity against multidrug-resistant Staphylococcus aureus isolate 1717 by broth microdilution assay; format: functional; outline: as §2
Staphylococcus aureus [23] = experiment: Antibacterial activity against multidrug-resistant Staphylococcus aureus isolate 2224 by broth microdilution assay; format: functional; outline: as §2
Staphylococcus aureus [24] = experiment: Antibacterial activity against multidrug-resistant Staphylococcus aureus isolate 358 by broth microdilution assay; format: functional; outline: as §2
Staphylococcus aureus [25] = experiment: Antibacterial activity against multidrug-resistant Staphylococcus aureus isolate 3580 by broth microdilution assay; format: functional; outline: as §2
Staphylococcus aureus [26] = experiment: Antibacterial activity against multidrug-resistant Staphylococcus aureus isolate 774 by broth microdilution assay; format: functional; outline: as §2
Staphylococcus aureus [27] = experiment: Antibacterial activity against multidrug-resistant Staphylococcus aureus isolate 200 by broth microdilution assay; format: functional; outline: as §2
Staphylococcus aureus [28] = experiment: Antibacterial activity against multidrug-resistant Staphylococcus aureus isolate 2973 by broth microdilution assay; format: functional; outline: as §2
Staphylococcus aureus [29] = experiment: Antibacterial activity against multidrug-resistant Staphylococcus aureus isolate 85 by broth microdilution assay; format: functional; outline: as §2
Staphylococcus aureus [30] = experiment: Antibacterial activity against multidrug-resistant Staphylococcus aureus isolate 1449 by broth microdilution assay; format: functional; outline: as §2

Compound: CCCCCC/C=C\CNc1ccc(F)c(C(N)=O)c1F
- MIC (Escherichia coli): > 64 µg/mL
- MIC (Staphylococcus aureus [1]): 25 µM (≈ 7.41 µg/mL)
- IC50 (L929): 99 µM
- Selectivity Index [2]: 4

Compound: Cc1onc(-c2ccccc2Cl)c1C(=O)N[C@@H]1C(=O)N2[C@@H]1SC(C)(C)[C@@H]2C(=O)O [CLOXACILLIN]
- MIC (Staphylococcus aureus [3]): 2 µg/mL (≈ 4.59 µM)
- MIC (Staphylococcus aureus [4]): 32 µg/mL (≈ 73.4 µM)
- MIC (Staphylococcus aureus [5]): 64 µg/mL (≈ 147 µM)
- MIC (Staphylococcus aureus [6]): 64 µg/mL (≈ 147 µM)
- MIC (Staphylococcus aureus [7]): 16 µg/mL (≈ 36.7 µM)
- MIC (Staphylococcus aureus [8]): 2 µg/mL (≈ 4.59 µM)
- MIC (Staphylococcus aureus [9]): 32 µg/mL (≈ 73.4 µM)
- MIC (Staphylococcus aureus [10]): 8 µg/mL (≈ 18.4 µM)
- MIC (Staphylococcus aureus [11]): 8 µg/mL (≈ 18.4 µM)
- MIC (Staphylococcus aureus [12]): 32 µg/mL (≈ 73.4 µM)
- MIC (Staphylococcus aureus [13]): 8 µg/mL (≈ 18.4 µM)
- MIC (Staphylococcus aureus [14]): 8 µg/mL (≈ 18.4 µM)
- MIC (Staphylococcus aureus [15]): 16 µg/mL (≈ 36.7 µM)
- MIC (Staphylococcus aureus [16]): 4 µg/mL (≈ 9.18 µM)
- MIC (Staphylococcus aureus [17]): 8 µg/mL (≈ 18.4 µM)
- MIC (Staphylococcus aureus [18]): 0.5 µg/mL (≈ 1.15 µM)
- MIC (Staphylococcus aureus [19]): 2 µg/mL (≈ 4.59 µM)
- MIC (Staphylococcus aureus [20]): 4 µg/mL (≈ 9.18 µM)
- MIC (Staphylococcus aureus [21]): 1 µg/mL (≈ 2.29 µM)
- MIC (Staphylococcus aureus [22]): 0.5 µg/mL (≈ 1.15 µM)
- MIC (Staphylococcus aureus [23]): 8 µg/mL (≈ 18.4 µM)
- MIC (Staphylococcus aureus [24]): 1 µg/mL (≈ 2.29 µM)
- MIC (Staphylococcus aureus [25]): 2 µg/mL (≈ 4.59 µM)
- MIC (Staphylococcus aureus [26]): 2 µg/mL (≈ 4.59 µM)
- MIC (Staphylococcus aureus [27]): 1 µg/mL (≈ 2.29 µM)
- MIC (Staphylococcus aureus [28]): 16 µg/mL (≈ 36.7 µM)
- MIC (Staphylococcus aureus [29]): 0.5 µg/mL (≈ 1.15 µM)
- MIC (Staphylococcus aureus [30]): 1 µg/mL (≈ 2.29 µM)

Compound: CCCCCCCCN(C)c1ccc(F)c(C(N)=O)c1F
- MIC (Escherichia coli): > 64 µg/mL
- MIC (Staphylococcus aureus [1]): 13 µM (≈ 3.88 µg/mL)
- IC50 (L929): 92 µM
- Selectivity Index [2]: 7

Compound: CCCCCCCCNc1ccc(F)c(C(N)=O)c1F
- MIC (Escherichia coli): > 64 µg/mL
- MIC (Staphylococcus aureus [1]): 50 µM (≈ 14.2 µg/mL)
- IC50 (L929): > 100 µM
- Selectivity Index [2]: >2

Compound: CCCCCOc1cccc(CNc2ccc(F)c(C(N)=O)c2F)c1
- MIC (Escherichia coli): > 64 µg/mL
- MIC (Staphylococcus aureus [1]): 50 µM (≈ 17.4 µg/mL)
- IC50 (L929): 87 µM
- Selectivity Index [2]: 2

Compound: CCCCOc1cccc(CNc2ccc(F)c(C(N)=O)c2F)c1
- MIC (Escherichia coli): > 64 µg/mL
- MIC (Staphylococcus aureus [1]): 50 µM (≈ 16.7 µg/mL)
- IC50 (L929): 99 µM
- Selectivity Index [2]: 2

Compound: NC(=O)c1c(F)ccc(N(Cc2ccc(Cl)cc2)Cc2ccc(Cl)cc2)c1F
- MIC (Escherichia coli): > 64 µg/mL
- MIC (Staphylococcus aureus [1]): 13 µM (≈ 5.48 µg/mL)
- IC50 (L929): > 100 µM
- Selectivity Index [2]: >8

Compound: CCCCCCCCCN(C)c1ccc(F)c(/C(N)=N/O)c1F
- MIC (Escherichia coli): > 64 µg/mL
- MIC (Staphylococcus aureus [1]): 13 µM (≈ 4.26 µg/mL)
- IC50 (L929): > 100 µM
- Selectivity Index [2]: >8

Compound: CC1(C)S[C@@H]2[C@H](NC(=O)[C@H](N)c3ccc(O)cc3)C(=O)N2[C@H]1C(=O)O [AMOXICILLIN]
- MIC (Staphylococcus aureus [3]): 128 µg/mL (≈ 350 µM)
- MIC (Staphylococcus aureus [4]): 128 µg/mL (≈ 350 µM)
- MIC (Staphylococcus aureus [5]): 256 µg/mL (≈ 701 µM)
- MIC (Staphylococcus aureus [6]): 512 µg/mL (≈ 1400 µM)
- MIC (Staphylococcus aureus [7]): 128 µg/mL (≈ 350 µM)
- MIC (Staphylococcus aureus [8]): 512 µg/mL (≈ 1400 µM)
- MIC (Staphylococcus aureus [9]): 128 µg/mL (≈ 350 µM)
- MIC (Staphylococcus aureus [10]): 256 µg/mL (≈ 701 µM)
- MIC (Staphylococcus aureus [11]): 64 µg/mL (≈ 175 µM)
- MIC (Staphylococcus aureus [12]): 256 µg/mL (≈ 701 µM)
- MIC (Staphylococcus aureus [13]): 512 µg/mL (≈ 1400 µM)
- MIC (Staphylococcus aureus [14]): 256 µg/mL (≈ 701 µM)
- MIC (Staphylococcus aureus [15]): 64 µg/mL (≈ 175 µM)
- MIC (Staphylococcus aureus [16]): 8 µg/mL (≈ 21.9 µM)
- MIC (Staphylococcus aureus [17]): 8 µg/mL (≈ 21.9 µM)
- MIC (Staphylococcus aureus [18]): 64 µg/mL (≈ 175 µM)
- MIC (Staphylococcus aureus [19]): 256 µg/mL (≈ 701 µM)
- MIC (Staphylococcus aureus [20]): 1020 µg/mL (≈ 2800 µM)
- MIC (Staphylococcus aureus [21]): 512 µg/mL (≈ 1400 µM)
- MIC (Staphylococcus aureus [22]): 32 µg/mL (≈ 87.6 µM)
- MIC (Staphylococcus aureus [23]): 512 µg/mL (≈ 1400 µM)
- MIC (Staphylococcus aureus [24]): 256 µg/mL (≈ 701 µM)
- MIC (Staphylococcus aureus [25]): 256 µg/mL (≈ 701 µM)
- MIC (Staphylococcus aureus [26]): 512 µg/mL (≈ 1400 µM)
- MIC (Staphylococcus aureus [27]): 512 µg/mL (≈ 1400 µM)
- MIC (Staphylococcus aureus [28]): 512 µg/mL (≈ 1400 µM)
- MIC (Staphylococcus aureus [29]): 256 µg/mL (≈ 701 µM)
- MIC (Staphylococcus aureus [30]): 2 µg/mL (≈ 5.47 µM)
